The results in this text go back to ChEMBL document CHEMBL1146008, “Design, synthesis, and evaluation of novel biarylpyrimidines: a new class of ligand for unusual nucleic acid structures” (J Med Chem, 2006).

By IC50 is commonly meant the concentration needed to halve the response being measured.

One experiment deals with Nucleic Acid. Kind of experiment: Inhibition of telomerase by TRAP assay. Format: nucleic-acid assay, Homo sapiens. In a few lines: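 Human telomerase activity measured with a commercially available telomeric repeat amplification protocol (TRAP) kit. The value is the concentration giving 50% inhibition (telIC50). An internal reference telomerase inhibitor (BSU-1021) was run in the same assay.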

A further experiment has as its system NCI-H460. In words: Inhibition of human NCI-H460 cell growth at 100 uM relative to control. Format: functional. The conditions noted are these: values are per cent of control.
Another experiment relates to MCF7. Kind of experiment: Inhibition of human MCF7 cell growth at 100 uM relative to control. Type of experiment: functional. Particulars: values are per cent of control.
A further experiment concerns SF-268. Kind of experiment: Inhibition of human SF268 cell growth at 100 uM relative to control. Type of experiment: functional. Particulars: values are per cent of control.

`CN(C)CCSc1ccc(-c2cc(-c3ccc(SCCN(C)C)cc3)ncn2)cc1` displayed an IC50 against Nucleic Acid greater than 40 µM.
For `O=C(NCCO)c1ccc(-c2cc(-c3ccc(C(=O)NCCO)cc3)ncn2)cc1`, the results for the growth, % of control at 100 µM in the experiment with NCI-H460, with MCF7 and in the experiment with SF-268 were 104%, 83% and 104%, respectively.
In the case of `CN(C)CCNC(=O)c1ccc(-c2cc(-c3ccc(C(=O)NCCN(C)C)cc3)ncn2)cc1`, the growth, % of control at 100 µM in the experiment on NCI-H460 was 100%; with MCF7 it was 96%; with SF-268, 108%. The same compound gave a 50% inhibitory concentration (IC50) against Nucleic Acid greater than 40 µM.
At Nucleic Acid, `CCN(CC)CCNC(=O)c1ccc(-c2cc(-c3ccc(C(=O)NCCN(CC)CC)cc3)ncn2)cc1` displayed an IC50 of 10 µM.
In the case of `COCCSc1ccc(-c2cc(-c3ccc(SCCOC)cc3)ncn2)cc1`, the values for the growth, % of control at 100 µM in the experiment with NCI-H460, in the experiment with MCF7 and in the experiment on SF-268 were 94%, 33% and 106%, respectively. Moreover, on Nucleic Acid, the IC50 was greater than 40 µM.
For `c1nc(-c2ccc(SCCN3CCOCC3)cc2)cc(-c2ccc(SCCN3CCOCC3)cc2)n1`, the growth, % of control at 100 µM in the experiment with NCI-H460 turned out to be 96%; in the experiment on MCF7, 95%; in the experiment with SF-268, 102%.
For `OCCSc1ccc(-c2cc(-c3ccc(SCCO)cc3)ncn2)cc1`, in that order: 99%, 97% and 119%.
On to `CCN(CC)CCSc1ccc(-c2cc(-c3ccc(SCCN(CC)CC)cc3)ncn2)cc1`, for which the figures for the growth, % of control at 100 µM with NCI-H460, with MCF7 and in the experiment with SF-268 were 98%, 83% and 85%, respectively.
Regarding `c1nc(-c2ccc(SCCN3CCCCC3)cc2)cc(-c2ccc(SCCN3CCCCC3)cc2)n1`, the growth, % of control at 100 µM stood at 98% in the experiment on NCI-H460, 68% with MCF7 and 79% in the experiment on SF-268. The IC50 at Nucleic Acid was greater than 40 µM.
